One block for each molecule: values may come before it.
Key:
[1] = Chemical stability in simulated gastric fluid after 4 hrs; format: physicochemical; details: read-out: Stability
Summary of the method: (§1)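 Compound at 0.01 mg/mL final in a 9:1 mix of aqueous buffer (pH 1.0, 4.5, 6.6 or 7.4) or simulated gastric fluid with acetonitrile, held at 37 °C in the autosampler. Injected every 4 h over 24 h onto C8 HPLC. Percent remaining from peak area at 304 nm, corrected by internal standard; products confirmed by LC/MS (-ESI).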

[2] = Chemical stability at pH 6.6 after 4 hrs; format: physicochemical; details: buffer, read-out: Stability; summary of the method: as §1
[3] = Chemical stability at pH 1 after 4 hrs; format: physicochemical; details: buffer, read-out: Stability; summary of the method: as §1
[4] = Chemical stability at pH 7.4 after 4 hrs; format: physicochemical; details: buffer, read-out: Stability; summary of the method: as §1
[5] = Chemical stability at pH 4.5 after 4 hrs; format: physicochemical; details: buffer, read-out: Stability; summary of the method: as §1
Rattus norvegicus = organism: Rattus norvegicus; assay: Antinociceptive activity in Sprague-Dawley rat assessed as reversal of PGE2-induced thermal hypersensitivity after 5 hrs; format: functional
Summary of the method: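 Male Sprague-Dawley rats (200-250 g) fasted ~16 h and dosed orally in 2% Tween-80/0.5% methylcellulose (1 mL/kg) 0.5-48 h before intradermal PGE2 (0.1 mg in 50 µL). Tail-withdrawal latency was read 30 min later in water at 34-58 °C, with a 20 s cutoff. T10 from each rat's temperature-effect curve; within-subjects repeated-measures ANOVA, p < 0.05.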

[6] = Chemical stability in simulated gastric fluid after 8 hrs; format: physicochemical; details: read-out: Stability; summary of the method: as §1
[7] = Chemical stability in simulated gastric fluid after 16 hrs; format: physicochemical; details: read-out: Stability; summary of the method: as §1
[8] = Chemical stability at pH 1 after 20 hrs; format: physicochemical; details: buffer, read-out: Stability; summary of the method: as §1
[9] = Chemical stability at pH 6.6 after 8 hrs; format: physicochemical; details: buffer, read-out: Stability; summary of the method: as §1
[10] = Chemical stability at pH 6.6 after 24 hrs; format: physicochemical; details: buffer, read-out: Stability; summary of the method: as §1
Blood [11] = assay: Biodistribution in Sprague-Dawley rat blood assessed as formation of perzinfotel at 10 mg/kg, po after 0.167 hrs; format: ADME, organism-based; set-up: dose 10 mg/kg, route oral; details: in vivo
Summary of the method: (§2)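 Male Sprague-Dawley rats given [14C]-labelled compound by oral gavage (parent at 30 mg/kg, prodrug at 10 mg/kg). Blood, plasma and brain taken at 0.167, 0.5, 1, 4, 8 and 24 h (n = 3 rats/time point). Total radioactivity measured in each matrix. Metabolite profiles from HPLC with in-line radioactivity detection.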

[12] = Chemical stability in simulated gastric fluid after 20 hrs; format: physicochemical; details: read-out: Stability; summary of the method: as §1
Blood [13] = assay: Biodistribution in Sprague-Dawley rat blood assessed as formation of perzinfotel at 10 mg/kg, po after 0.5 hrs; format: ADME, organism-based; set-up: dose 10 mg/kg, route oral; details: in vivo; summary of the method: as §2
Plasma [14] = assay: Biodistribution in Sprague-Dawley rat plasma assessed as formation of perzinfotel at 10 mg/kg, po after 0.5 hrs; format: ADME, organism-based; set-up: dose 10 mg/kg, route oral; details: in vivo; summary of the method: as §2
[15] = Chemical stability at pH 4.5 after 24 hrs; format: physicochemical; details: buffer, read-out: Stability; summary of the method: as §1
[16] = Chemical stability in simulated intestinal bile fluid after 8 hrs; format: physicochemical; details: read-out: Stability
Summary of the method: (§3)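 Compound taken up in 9:1 simulated intestinal bile fluid:acetonitrile at a final 0.01 mg/mL, held in a 37 °C autosampler. HPLC injections every 4 h over 24 h. Percent remaining taken from peak area at 304 nm, corrected by internal standard. Products identified by LC/MS (-ESI).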

[17] = Chemical stability at pH 4.5 after 8 hrs; format: physicochemical; details: buffer, read-out: Stability; summary of the method: as §1
[18] = Chemical stability at pH 7.4 after 16 hrs; format: physicochemical; details: buffer, read-out: Stability; summary of the method: as §1
[19] = Half life in Sprague-Dawley rat plasma assessed as loss of 3-{2[8,9-Dioxo-2,6-diazabicyclo[5.2.0-[non-1(7)-en-2-yl}-3-oxido-7-oxo-7-phenyl-2,4,6-trioxa-3-phosphahept-1-yl Benzoate; format: ADME
Summary of the method: (§4)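 Dissolved at 0.05 mg/mL in rat plasma and incubated at 37 °C for 0–24 h. Samples quenched with acetonitrile and centrifuged; supernatant diluted and run on HPLC. Parent and conversion products quantified by peak area at 304 nm, corrected by internal standard, and confirmed by LC/MS. Kinetics fitted to a two-step first-order model.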

[20] = Chemical stability in simulated intestinal bile fluid after 24 hrs; format: physicochemical; details: read-out: Stability; summary of the method: as §3
[21] = Chemical stability in simulated intestinal bile fluid after 20 hrs; format: physicochemical; details: read-out: Stability; summary of the method: as §3
Plasma [22] = assay: Biodistribution in Sprague-Dawley rat plasma assessed as formation of perzinfotel at 10 mg/kg, po after 0.167 hrs; format: ADME, organism-based; set-up: dose 10 mg/kg, route oral; details: in vivo; summary of the method: as §2
[23] = Chemical stability at pH 6.6 after 16 hrs; format: physicochemical; details: buffer, read-out: Stability; summary of the method: as §1
[24] = Chemical stability at pH 6.6 after 20 hrs; format: physicochemical; details: buffer, read-out: Stability; summary of the method: as §1
[25] = Chemical stability at pH 1 after 8 hrs; format: physicochemical; details: buffer, read-out: Stability; summary of the method: as §1
Brain [26] = assay: Biodistribution in Sprague-Dawley rat brain assessed as formation of perzinfotel at 10 mg/kg, po after 0.167 hrs; format: ADME, organism-based; set-up: dose 10 mg/kg, route oral; details: in vivo; summary of the method: as §2
[27] = Chemical stability at pH 4.5 after 16 hrs; format: physicochemical; details: buffer, read-out: Stability; summary of the method: as §1
[28] = Chemical stability in simulated gastric fluid after 24 hrs; format: physicochemical; details: read-out: Stability; summary of the method: as §1
Plasma [29] = assay: Stability in rat plasma assessed as conversion of benzoic acid [2-(8,9-dioxo-2,6-diaza-bicyclo[5.2.0]non-1(7)-en-2-yl)-ethyl]-hydroxy-phosphinoyloxymethyl ester to perzinfotel after 3 hrs by Lc/MS analysis; format: ADME, cell-free; summary of the method: as §4
[30] = Chemical stability at pH 7.4 after 8 hrs; format: physicochemical; details: buffer, read-out: Stability; summary of the method: as §1
[31] = Chemical stability in simulated intestinal bile fluid after 4 hrs; format: physicochemical; details: read-out: Stability; summary of the method: as §3
Brain [32] = assay: Biodistribution in Sprague-Dawley rat brain assessed as formation of perzinfotel at 10 mg/kg, po after 0.5 hrs; format: ADME, organism-based; set-up: dose 10 mg/kg, route oral; details: in vivo; summary of the method: as §2
[33] = Chemical stability in simulated intestinal bile fluid after 16 hrs; format: physicochemical; details: read-out: Stability; summary of the method: as §3
[34] = Chemical stability at pH 7.4 after 12 hrs; format: physicochemical; details: buffer, read-out: Stability; summary of the method: as §1
[35] = Chemical stability in simulated gastric fluid after 12 hrs; format: physicochemical; details: read-out: Stability; summary of the method: as §1
[36] = Chemical stability at pH 4.5 after 20 hrs; format: physicochemical; details: buffer, read-out: Stability; summary of the method: as §1
[37] = Half life in pH 8.5 buffer assessed as loss of 3-{2[8,9-Dioxo-2,6-diazabicyclo[5.2.0-[non-1(7)-en-2-yl}-3-oxido-7-oxo-7-phenyl-2,4,6-trioxa-3-phosphahept-1-yl Benzoate; format: physicochemical
Summary of the method: (§5)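 Compound at a final 0.01 mg/mL in 9:1 pH 8.5 buffer or simulated intestinal fluid:acetonitrile, 37 °C. HPLC injections every 4 h over 24 h, with peak area at 304 nm corrected by internal standard and identities confirmed by LC/MS. Conversion kinetics fitted to a two-step first-order model to give rate constants, half-lives and Tmax of the hemiester.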

[38] = Chemical stability at pH 1 after 12 hrs; format: physicochemical; details: buffer, read-out: Stability; summary of the method: as §1
Glutamate NMDA receptor = assay: Displacement of [3H]CGP-39653 from rat brain NMDA receptor
Summary of the method: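 Competitive displacement of [3H]CGP-39653 at the NMDA recognition site, using rat whole-brain membranes.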

[39] = Chemical stability at pH 1 after 24 hrs; format: physicochemical; details: buffer, read-out: Stability; summary of the method: as §1
[40] = Chemical stability at pH 7.4 after 24 hrs; format: physicochemical; details: buffer, read-out: Stability; summary of the method: as §1
[41] = biological target: Glutamate NMDA receptor (Rattus norvegicus) (UniProt P35439+Q00959+Q00960+Q00961+Q62645+Q8VHN2+Q9R1M7); assay: Antagonist activity at rat brain NMDA receptor assessed as inhibition of glutamate-induced [3H]TCP binding at 300 uM
Summary of the method: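 Functional NMDA antagonism was measured as inhibition of glutamate-stimulated [3H]-TCP binding to rat whole-brain membranes. The value is percent inhibition at a single concentration.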

[42] = Chemical stability at pH 4.5 after 12 hrs; format: physicochemical; details: buffer, read-out: Stability; summary of the method: as §1
[43] = Chemical stability at pH 1 after 16 hrs; format: physicochemical; details: buffer, read-out: Stability; summary of the method: as §1
[44] = Half life in simulated intestinal fluid assessed as loss of 3-{2[8,9-Dioxo-2,6-diazabicyclo[5.2.0-[non-1(7)-en-2-yl}-3-oxido-7-oxo-7-phenyl-2,4,6-trioxa-3-phosphahept-1-yl Benzoate; format: physicochemical; summary of the method: as §5
[45] = Chemical stability in simulated intestinal bile fluid after 12 hrs; format: physicochemical; details: read-out: Stability
Summary of the method: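 Compound at 0.01 mg/mL final in a 9:1 mix of simulated intestinal bile fluid and acetonitrile at 37 °C. Fed-state medium pH 5.5 with 10 mM sodium taurocholate; fasted-state medium pH 6.0 with 1 mM. Sampled every 4 h to 24 h by HPLC. Percent remaining from 304 nm peak area, corrected by internal standard.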

[46] = Chemical stability at pH 7.4 after 20 hrs; format: physicochemical; details: buffer, read-out: Stability; summary of the method: as §1
[47] = Chemical stability at pH 6.6 after 12 hrs; format: physicochemical; details: buffer, read-out: Stability; summary of the method: as §1

remaining at 4 h [1]: 91.6%
remaining at 4 h [2]: 95%
remaining at 4 h [3]: 89%
remaining at 4 h [4]: 94.4%
remaining at 4 h [5]: 99.4%
SMILES: O=C(OCOP(=O)(CCN1CCCNc2c1c(=O)c2=O)OCOC(=O)C1CCCCC1)C1CCCCC1

remaining at 4 h [1]: 99.6%
remaining at 8 h [6]: 99.3%
remaining at 16 h [7]: 98.7%
remaining at 20 h [8]: 98%
remaining at 8 h [9]: 95.7%
remaining at 24 h [10]: 87.4%
Drug uptake (Blood [11]): 88%
remaining at 20 h [12]: 98.3%
Drug uptake (Blood [13]): 98%
Drug uptake (Plasma [14]): 98%
remaining at 24 h [15]: 99.5%
remaining at 8 h [16]: 99.3%
remaining at 8 h [17]: 100%
remaining at 16 h [18]: 68.7%
half-life [19]: < 4.2 min
remaining at 24 h [20]: 98.1%
remaining at 20 h [21]: 98.5%
remaining at 4 h [2]: 98.1%
Drug uptake (Plasma [22]): 88%
remaining at 16 h [23]: 91.5%
remaining at 20 h [24]: 89.4%
remaining at 4 h [3]: 99.7%
remaining at 8 h [25]: 99.3%
Drug uptake (Brain [26]): 88%
remaining at 16 h [27]: 99.7%
remaining at 24 h [28]: 98%
remaining at 4 h [4]: 91.6%
Stability (Plasma [29]): 90%
remaining at 8 h [30]: 83.2%
remaining at 4 h [31]: 99.5%
Drug uptake (Brain [32]): 98%
remaining at 16 h [33]: 98.6%
remaining at 12 h [34]: 75.6%
remaining at 12 h [35]: 99%
remaining at 20 h [36]: 99.5%
half-life [37]: 1.84 h
remaining at 12 h [38]: 98.9%
IC50 (Glutamate NMDA receptor): 4.2 µM
remaining at 24 h [39]: 97.9%
remaining at 24 h [40]: 56.7%
inhibition [41]: 8%
remaining at 12 h [42]: 99.8%
remaining at 16 h [43]: 98.5%
remaining at 4 h [5]: 100%
half-life [44]: 3.57 h
remaining at 12 h [45]: 98.6%
remaining at 20 h [46]: 62.2%
remaining at 12 h [47]: 93.7%
SMILES: O=C(OCOP(=O)(CCN1CCCNc2c1c(=O)c2=O)OCOC(=O)c1ccccc1)c1ccccc1
ED50 (Rattus norvegicus): 10 mg/kg

— ChEMBL document CHEMBL1143386, “Prodrugs of perzinfotel with improved oral bioavailability” (J Med Chem, 2009)
